ChEMBL document CHEMBL1139317, “Design, synthesis and biological evaluation of novel bicyclo[1.1.1]pentane-based omega-acidic amino acids as glutamate receptors ligands” (Bioorg Med Chem, 2009)
Active and inactive are the calls of the source. No cut-off for these calls is given here.

Tests used:
[1] = molecular target: Metabotropic glutamate receptor 1 (Homo sapiens, UniProt Q13255); assay: Displacement of [3H]Quisqualate from human mGluR1A receptor expressed in BHK cells; assay type: cell-based
[2] = organism: Rattus norvegicus; assay: Agonist activity at NMDA receptor in rat cortical membranes up to 1 mM by [3H]MK801 binding assay; assay type: cell membranes
Summary of the method: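 [3H]MK801 binding to rat cortical membranes; agonist action read as potentiation of [3H]MK801 binding relative to basal, with glutamate/glycine as reference stimulants of binding.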

[3] = Displacement of [3H]kainic acid from kainate receptor in rat brain membranes; assay type: cell membranes
[4] = molecular target: Metabotropic glutamate receptor 2 (Homo sapiens, UniProt Q14416); assay: Displacement of [3H]LY341495 from human mGluR2 receptor expressed in BHK cells
[5] = Displacement of [3H]AMPA from AMPA receptor in rat brain membranes; assay type: cell membranes
[6] = molecular target: Metabotropic glutamate receptor 4 (Homo sapiens, UniProt Q14833); assay: Displacement of [3H]L-AP4 from human mGluR4 receptor expressed in BHK cells
[7] = molecular target: Metabotropic glutamate receptor 5 (Homo sapiens, UniProt P41594); assay: Displacement of [3H]Quisqualate from human mGluR5 receptor expressed in BHK cells; assay type: cell-based
[8] = molecular target: T1, Glutamate NMDA receptor (Rattus norvegicus) (UniProt P35439+Q00959+Q00960+Q00961+Q62645+Q8VHN2+Q9R1M7); assay: Antagonist activity at NMDA receptor in rat cortical membranes assessed as inhibition of [3H]MK801 binding in presence of glutamate and glycine; assay type: cell membranes
[9] = molecular target: Glutamate NMDA receptor
[10] = molecular target: T1, Glutamate NMDA receptor (Rattus norvegicus); conditions: Brain, Brain membranes

Metabotropic glutamate receptor 1, sequence (Q13255 whole entry): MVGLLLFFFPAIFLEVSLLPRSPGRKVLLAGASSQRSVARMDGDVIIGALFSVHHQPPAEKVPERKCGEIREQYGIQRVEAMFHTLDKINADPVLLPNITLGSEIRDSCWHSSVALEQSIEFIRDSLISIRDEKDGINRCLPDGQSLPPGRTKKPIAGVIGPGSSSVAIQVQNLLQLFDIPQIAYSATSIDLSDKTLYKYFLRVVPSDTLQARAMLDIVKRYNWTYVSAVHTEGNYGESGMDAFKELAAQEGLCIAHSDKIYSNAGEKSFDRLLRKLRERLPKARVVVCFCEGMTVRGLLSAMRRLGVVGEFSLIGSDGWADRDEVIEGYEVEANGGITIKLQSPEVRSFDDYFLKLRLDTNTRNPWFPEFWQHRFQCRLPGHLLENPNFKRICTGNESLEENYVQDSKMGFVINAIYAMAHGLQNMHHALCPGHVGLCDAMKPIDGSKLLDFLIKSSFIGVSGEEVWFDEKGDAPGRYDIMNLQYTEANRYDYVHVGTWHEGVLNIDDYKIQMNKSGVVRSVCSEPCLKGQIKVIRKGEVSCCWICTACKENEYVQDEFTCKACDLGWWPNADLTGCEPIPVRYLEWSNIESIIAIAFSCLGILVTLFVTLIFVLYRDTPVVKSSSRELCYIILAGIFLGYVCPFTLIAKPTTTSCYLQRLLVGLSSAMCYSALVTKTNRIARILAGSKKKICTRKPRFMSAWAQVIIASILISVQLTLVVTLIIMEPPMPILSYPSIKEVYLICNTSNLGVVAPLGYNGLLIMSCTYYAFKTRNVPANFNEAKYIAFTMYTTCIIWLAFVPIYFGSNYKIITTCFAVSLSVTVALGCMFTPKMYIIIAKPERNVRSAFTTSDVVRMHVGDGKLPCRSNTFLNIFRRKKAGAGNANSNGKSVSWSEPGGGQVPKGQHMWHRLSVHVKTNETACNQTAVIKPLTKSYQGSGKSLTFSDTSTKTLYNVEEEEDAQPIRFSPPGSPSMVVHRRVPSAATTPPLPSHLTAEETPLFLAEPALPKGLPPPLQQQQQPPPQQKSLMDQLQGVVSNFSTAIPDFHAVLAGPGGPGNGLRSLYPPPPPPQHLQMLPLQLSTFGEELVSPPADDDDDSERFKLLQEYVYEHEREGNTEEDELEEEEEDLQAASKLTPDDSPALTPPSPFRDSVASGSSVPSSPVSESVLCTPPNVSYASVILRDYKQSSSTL
Metabotropic glutamate receptor 2, sequence (Q14416 whole entry): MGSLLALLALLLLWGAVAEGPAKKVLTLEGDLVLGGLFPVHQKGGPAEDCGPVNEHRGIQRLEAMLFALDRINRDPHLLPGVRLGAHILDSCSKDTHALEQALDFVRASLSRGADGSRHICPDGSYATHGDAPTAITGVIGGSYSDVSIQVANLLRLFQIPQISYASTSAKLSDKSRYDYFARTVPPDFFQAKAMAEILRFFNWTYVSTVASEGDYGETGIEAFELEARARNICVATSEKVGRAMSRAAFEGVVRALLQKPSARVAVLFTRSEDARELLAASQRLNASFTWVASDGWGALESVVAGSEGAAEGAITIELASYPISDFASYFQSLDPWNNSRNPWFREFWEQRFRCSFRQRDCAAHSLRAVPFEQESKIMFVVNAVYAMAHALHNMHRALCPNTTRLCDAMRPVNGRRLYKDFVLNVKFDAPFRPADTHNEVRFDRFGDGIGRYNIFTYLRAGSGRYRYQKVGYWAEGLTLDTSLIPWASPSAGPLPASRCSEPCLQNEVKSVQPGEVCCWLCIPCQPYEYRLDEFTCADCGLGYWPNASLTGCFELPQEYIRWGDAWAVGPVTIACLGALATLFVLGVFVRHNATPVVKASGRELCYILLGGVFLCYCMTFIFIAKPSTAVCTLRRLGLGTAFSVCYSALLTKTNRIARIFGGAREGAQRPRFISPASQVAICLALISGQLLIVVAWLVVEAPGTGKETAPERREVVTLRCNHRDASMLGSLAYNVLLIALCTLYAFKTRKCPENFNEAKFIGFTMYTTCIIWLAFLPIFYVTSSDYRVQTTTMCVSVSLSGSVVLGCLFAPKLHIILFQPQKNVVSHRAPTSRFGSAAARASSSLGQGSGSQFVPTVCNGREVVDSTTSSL
Metabotropic glutamate receptor 5, sequence (P41594 whole entry): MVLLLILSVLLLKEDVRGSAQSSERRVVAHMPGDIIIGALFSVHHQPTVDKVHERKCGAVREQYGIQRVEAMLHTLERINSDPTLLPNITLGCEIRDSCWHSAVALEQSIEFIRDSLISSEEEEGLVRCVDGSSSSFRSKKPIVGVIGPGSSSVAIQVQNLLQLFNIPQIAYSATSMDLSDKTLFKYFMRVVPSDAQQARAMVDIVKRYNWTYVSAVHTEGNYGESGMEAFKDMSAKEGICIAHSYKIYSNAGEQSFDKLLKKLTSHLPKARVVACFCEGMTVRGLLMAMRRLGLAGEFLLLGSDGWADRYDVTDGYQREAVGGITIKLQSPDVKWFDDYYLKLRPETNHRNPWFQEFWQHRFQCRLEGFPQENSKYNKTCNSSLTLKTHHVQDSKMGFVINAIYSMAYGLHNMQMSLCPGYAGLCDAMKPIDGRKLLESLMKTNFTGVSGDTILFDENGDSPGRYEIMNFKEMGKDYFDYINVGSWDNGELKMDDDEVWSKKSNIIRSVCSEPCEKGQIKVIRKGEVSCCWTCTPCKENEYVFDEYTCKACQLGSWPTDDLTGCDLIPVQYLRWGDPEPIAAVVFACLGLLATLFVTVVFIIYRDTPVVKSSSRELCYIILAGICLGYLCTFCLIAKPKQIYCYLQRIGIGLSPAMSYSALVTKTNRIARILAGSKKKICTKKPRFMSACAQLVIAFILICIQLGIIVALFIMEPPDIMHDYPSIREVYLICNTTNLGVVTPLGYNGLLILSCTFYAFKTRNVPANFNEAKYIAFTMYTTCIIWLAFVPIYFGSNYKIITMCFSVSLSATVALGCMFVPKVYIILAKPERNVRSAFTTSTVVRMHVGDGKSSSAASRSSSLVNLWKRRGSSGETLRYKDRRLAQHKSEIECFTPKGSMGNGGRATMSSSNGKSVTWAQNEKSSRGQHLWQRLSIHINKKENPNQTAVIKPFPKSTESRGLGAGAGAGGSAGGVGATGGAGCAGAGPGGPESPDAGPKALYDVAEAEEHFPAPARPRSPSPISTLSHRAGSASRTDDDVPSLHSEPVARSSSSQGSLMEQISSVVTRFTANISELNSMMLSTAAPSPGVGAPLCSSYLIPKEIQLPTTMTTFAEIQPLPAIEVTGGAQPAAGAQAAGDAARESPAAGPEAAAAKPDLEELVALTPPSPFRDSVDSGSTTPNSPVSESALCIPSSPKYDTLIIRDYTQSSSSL
Metabotropic glutamate receptor 4, sequence (Q14833 whole entry): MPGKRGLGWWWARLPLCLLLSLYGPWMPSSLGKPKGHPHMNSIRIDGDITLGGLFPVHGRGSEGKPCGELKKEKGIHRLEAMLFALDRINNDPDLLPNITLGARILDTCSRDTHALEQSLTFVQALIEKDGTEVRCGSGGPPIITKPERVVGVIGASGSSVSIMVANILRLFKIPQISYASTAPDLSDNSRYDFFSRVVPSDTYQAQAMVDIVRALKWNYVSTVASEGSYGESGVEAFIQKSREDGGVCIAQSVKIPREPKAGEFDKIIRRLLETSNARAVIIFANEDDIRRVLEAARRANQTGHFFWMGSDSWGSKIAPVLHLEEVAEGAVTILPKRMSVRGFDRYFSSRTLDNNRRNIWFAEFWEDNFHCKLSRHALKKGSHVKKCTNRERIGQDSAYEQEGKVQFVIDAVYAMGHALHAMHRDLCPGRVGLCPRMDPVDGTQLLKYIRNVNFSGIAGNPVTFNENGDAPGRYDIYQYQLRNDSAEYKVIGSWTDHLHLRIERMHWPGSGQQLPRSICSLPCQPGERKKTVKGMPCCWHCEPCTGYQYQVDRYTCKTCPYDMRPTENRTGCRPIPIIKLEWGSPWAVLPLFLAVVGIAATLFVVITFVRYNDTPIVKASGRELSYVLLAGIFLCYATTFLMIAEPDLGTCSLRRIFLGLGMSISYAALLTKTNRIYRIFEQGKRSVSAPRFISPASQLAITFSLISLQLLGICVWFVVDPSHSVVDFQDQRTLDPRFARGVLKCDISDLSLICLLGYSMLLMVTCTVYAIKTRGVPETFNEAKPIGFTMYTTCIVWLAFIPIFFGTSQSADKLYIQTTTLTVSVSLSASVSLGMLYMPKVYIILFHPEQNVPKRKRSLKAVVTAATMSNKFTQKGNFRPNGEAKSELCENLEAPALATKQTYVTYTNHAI

Ki [1] [µM] | Activity [2] | Ki [3] [µM] | Ki [4] [µM] | Ki [5] [µM] | Ki [6] [µM] | Ki [7] [µM] | Activity [8] | Ki [9] [µM] | logKi [10] | Structure (SMILES)
> 1000 | inactive | > 300 | > 1000 | > 300 | > 1000 | > 300 | inactive | > 300 | 2.48 | N[C@@H](CC12CC(C(=O)O)(C1)C2)C(=O)O
210 | inactive | > 300 | > 1000 | > 300 | > 1000 | 336 | inactive | 29 | 1.46 | N[C@H](CC12CC(C(=O)O)(C1)C2)C(=O)O
 |  |  |  |  |  |  | 103 nM |  |  | O=C(O)[C@H]1CN(CCCP(=O)(O)O)CCN1

Structure (SMILES) | Ki [1] [µM] | Activity [2] | Ki [3] [µM] | Ki [4] [µM] | Ki [5] [µM] | Ki [6] [µM] | Ki [7] [µM] | Activity [8] | Ki [9] [µM] | logKi [10]
N[C@@H](CCP(=O)(O)O)C(=O)O | > 1000 |  | > 1000 | > 1000 | > 1000 | 0.16 | > 1000 |  | > 300 | 
